Experimental data: ChEMBL document CHEMBL1138251, “Synthesis and evaluation of antiparasitic activities of new 4-[5-(4-phenoxyphenyl)-2H-pyrazol-3-yl]morpholine derivatives” (J Med Chem, 2007)

Key:
[1] = test system: Trypanosoma brucei rhodesiense; test: Antiparasitic activity against Trypanosoma brucei rhodesiense STIB900 in procyclic stage; assay type: functional, organism-based
[2] = test system: Leishmania donovani; test: Antiparasitic activity against Leishmania donovani MHOM-ET-67/L82 in amastigotes stage; assay type: functional, organism-based
How it was run: (§1)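 Microplate assay at pH 7.4. Organisms: L. donovani MHOM-ET-67/L82, T. b. rhodesiense STIB900, T. cruzi Tulahuen C4. Cytotoxicity used rat skeletal myoblast L-6 cells. Compounds were tested in duplicate at […], and actives were retested in duplicate down to 3.5 nM. IC50 was taken from sigmoidal inhibition curves. Reference standards: miltefosine (L. donovani), melarsoprol (T. b. rhodesiense), benznidazole (T. cruzi), podophyllotoxin (L-6).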

[3] = test system: Trypanosoma cruzi; test: Antiparasitic activity against Trypanosoma cruzi Tulahuen C4 in amastigotes stage
[4] = test system: L6; test: Cytotoxicity against rat L6 cells; assay type: cell-based
[5] = test system: Trypanosoma brucei rhodesiense; test: Antiparasitic activity against Trypanosoma brucei rhodesiense STIB900 in blood; assay type: functional, organism-based; how it was run: as §1
[6] = test system: Plasmodium falciparum; test: Antiparasitic activity against chloroquine, pyrimethamine-resistant Plasmodium falciparum K1 erythrocyte stage

SMILES	IC50 [1]	IC50 [2]	IC50 [3]	IC50 [4]	IC50 [5]	IC50 [6]
O=[N+]([O-])c1ccc(Oc2ccc(-c3cc(N4CCOCC4)[nH]n3)cc2)cc1	93.4 µM	22.3 µM	> 81 µM	> 245 µM	4.4 µM	> 13 µM
O=C(CC(=O)c1ccc(Oc2ccccc2)cc1)CN1CCOCC1	1 µM	5.2 µM	20.6 µM	112 µM	18.9 µM	> 15 µM
CSC(=CC(=O)c1ccc([N+](=O)[O-])cc1)SC	> 334 µM	20.2 µM	54.6 µM	40.5 µM	224 µM	> 18 µM
Nc1ccc(Oc2ccc(-c3cc(N4CCOCC4)[nH]n3)cc2)cc1	> 267 µM	20.3 µM	> 89 µM	> 267 µM	17.7 µM	> 14 µM
O=C(Cn1ccnc1[N+](=O)[O-])NCc1ccccc1 [BENZNIDAZOLE]			2.13 µM			
CSC(=CC(=O)c1ccc(Oc2ccc([N+](=O)[O-])cc2)cc1)SC	> 249 µM	5.7 µM	> 83 µM	156 µM	45.9 µM	> 13 µM
O=C(CC(=O)C1CCOCC1)c1ccc(Oc2ccccc2)cc1	1.8 µM	4.6 µM	54.6 µM	231 µM	25.8 µM	> 15 µM
Nc1nc(N)nc(Nc2ccc([As]3SCC(CO)S3)cc2)n1 (stereo unspecified) [MELARSOPROL]	0.13 µM				0.01 µM	
CSC(=CC(=O)c1ccc(Oc2ccccc2)cc1)SC	16.6 µM	9.7 µM	24.4 µM	34.5 µM	51.4 µM	> 15 µM
CCc1ccc(C(=O)CC(=O)C2CCOCC2)cc1	3.4 µM	9.8 µM	54.9 µM	202 µM	20.9 µM	> 19 µM
Nc1ccc(-n2nc(-c3ccc(Oc4ccccc4)cc3)cc2N2CCOCC2)cc1	61.7 µM	10.5 µM	22 µM	61.6 µM	10.3 µM	6.5 µM
c1ccc(Oc2ccc(-c3cc(CN4CCOCC4)[nH]n3)cc2)cc1	54.9 µM	15.6 µM	45.3 µM	150 µM	4.1 µM	> 14 µM
c1ccc(Oc2ccc(-c3cc(N4CCOCC4)[nH]n3)cc2)cc1	40.7 µM	8 µM	52 µM	61.6 µM	1 µM	> 15 µM
CCc1ccc(-c2cc(C3CCOCC3)[nH]n2)cc1	7.8 µM	15.1 µM	114 µM	165 µM	28.6 µM	> 19 µM
CC(C)(C)OC(=O)N1CCN(c2cc(-c3ccc(Oc4ccccc4)cc3)n[nH]2)CC1	17.6 µM	2.3 µM	12.8 µM	30 µM	2.9 µM	8.1 µM
c1ccc(Oc2ccc(-c3cc(C4CCOCC4)[nH]n3)cc2)cc1	43 µM	6.4 µM	59 µM	89.6 µM	3.2 µM	> 15 µM
O=[N+]([O-])c1ccc(-n2nc(-c3ccc(Oc4ccccc4)cc3)cc2N2CCOCC2)cc1	> 203 µM	4.8 µM	> 67 µM	> 203 µM	28.8 µM	3.7 µM
c1ccc(Oc2ccc(-c3cc(N4CCNCC4)[nH]n3)cc2)cc1	4.7 µM	25.8 µM	9.5 µM	18 µM	1.1 µM	6.6 µM
CCCCCCCCCCCCCCCCOP(=O)([O-])OCC[N+](C)(C)C [MILTEFOSINE]		0.26 µM				
c1ccc(Oc2ccc(-c3cc(N4CCOCC4)on3)cc2)cc1	75.2 µM	12.7 µM	46.5 µM	172 µM	5.9 µM	10.5 µM
